From ChEMBL document CHEMBL4311965, “Antimicrobial activity of amphipathic α,α-disubstituted β-amino amide derivatives against ESBL - CARBA producing multi-resistant bacteria; effect of halogenation, lipophilicity and cationic character” (Eur J Med Chem, 2019)
≈ marks a conversion by molar mass, not a printed value.

What was measured:
[1] = tested on: Staphylococcus aureus; assay: Antibacterial activity against multidrug-resistant Staphylococcus aureus N315 cultured in MHB medium assessed as reduction in bacterial growth incubated for 24 hrs by microdilution susceptibility test; type: functional; conditions: N315, 24 h
Method in brief: (§1)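 Broth microdilution per CLSI M07-A9 (modified). Working solutions made from concentrated DMSO stocks kept at r.t., diluted in double-distilled water, final DMSO <1%. Inoculum 1–1.2 x 10⁶ cells/mL in Mueller-Hinton broth, mixed 1:1 with compound. 37 °C, 24 h, four parallels. Read as OD₆₀₀. Where precipitation left residual OD, the point of major OD decrease was taken as the inhibitory concentration.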

[2] = tested on: MRC5; assay: Cytotoxicity against human MRC5 cells assessed as reduction in cell viability incubated for 4 hrs by CellTiter 96 Aqueous One Solution Reagent based assay; conditions: MRC5, 4 h
Method in brief: (§2)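 HepG2 and MRC-5 cells seeded at 35 000 and 15 000 cells/well respectively, then held overnight at 37 °C, 5% CO₂. Compounds in serum-free MEM Earle's applied for 4 h. MTS reagent (CellTiter 96 AQueous One) added for a further 1 h, absorbance read at 485 nm. Survival expressed relative to medium (negative) and Triton X-100 (positive) controls.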

[3] = tested on: Acinetobacter baumannii; assay: Antibacterial activity against multidrug-resistant Acinetobacter baumannii K47-42 producing oxcillinase-23 cultured in MHB medium assessed as reduction in bacterial growth incubated for 24 hrs by microdilution susceptibility test; type: functional; conditions: K47-42, 24 h; method in brief: as §1
[4] = Drug metabolism in Sprague-Dawley rat liver microsomes assessed as CYP450-mediated deaminated form of N-(2-aminoethyl)-2-(aminomethyl)-3-(4-fluoro-1-naphthyl)-2-[(4-fluoro-1-naphthyl)methyl]propanamide metabolite formation incubated up to 3 hrs in presence of NADPH regenerating system by RP-HPLC-MS analysis; type: ADME
Method in brief: (§3)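 Substrate at 1 µL of 100 µM aqueous stock in 100 mM potassium phosphate, pH 7.4, with NADPH regenerating system. Pooled male Sprague–Dawley rat liver microsomes (20 mg/mL stock) added, then incubated at 37 °C. Sampled at 0–180 min and quenched with cold methanol containing propranolol internal standard. Analysed by RP-HPLC–HRMS in positive ESI mode. Metabolites confirmed by HCD MS2. Triplicate incubations.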

[5] = tested on: Klebsiella pneumoniae; assay: Antibacterial activity against multidrug-resistant Klebsiella pneumoniae 50531633 producing New Delhi metallo-beta-lactamase-1 and oxcillinase-181 cultured in MHB medium assessed as reduction in bacterial growth incubated for 24 hrs by microdilution susceptibility test; type: functional; conditions: Klebsiella pneumoniae, 50531633, 24 h; method in brief: as §1
[6] = Aqueous solubility of the compound in DMSO; type: physicochemical
[7] = tested on: Staphylococcus aureus; assay: Antibacterial activity against Staphylococcus aureus ATCC 9144 cultured in MHB medium assessed as no bacterial growth incubated at 37 degC for 24 hrs by microdilution susceptibility test; type: functional; conditions: ATCC 9144, 24 h
Method in brief: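 Broth microdilution per CLSI M07-A9 with modifications. Inoculum about 2.5–3 x 10⁴ cells/mL in Mueller-Hinton broth, mixed 1:1 with test derivative. DMSO stocks diluted in double-distilled water, final DMSO <1%. Incubation 24 h at 37 °C (20 °C for C. glutamicum). Growth and sterility controls included; oxytetracycline reference.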

[8] = Drug metabolism in Sprague-Dawley rat liver microsomes assessed as CYP450-mediated N-(2-aminoethyl)-2-(aminomethyl)-2-[(4-fluoro-5,6-dihydroxy-5,6-dihydronaphthalen-1-yl)methyl]-3-(4-fluoro-1-naphthyl)propanamide formation incubated up to 3 hrs in presence of NADPH regenerating system by RP-HPLC-MS analysis; type: ADME; method in brief: as §3
[9] = tested on: Acinetobacter baumannii; assay: Antibacterial activity against multidrug-resistant Acinetobacter baumannii K44-35 producing oxcillinase-23 cultured in MHB medium assessed as reduction in bacterial growth incubated for 24 hrs by microdilution susceptibility test; type: functional; conditions: K44-35, 24 h; method in brief: as §1
[10] = tested on: Escherichia coli; assay: Antibacterial activity against multidrug-resistant Escherichia coli 50857972 producing imipenem-type carbapenemase-26 cultured in MHB medium assessed as reduction in bacterial growth incubated for 24 hrs by microdilution susceptibility test; type: functional; conditions: Escherichia coli, 50857972, 24 h; method in brief: as §1
[11] = tested on: Klebsiella pneumoniae; assay: Antibacterial activity against multidrug-resistant Klebsiella pneumoniae K47-25 producing carbapenemase-2 cultured in MHB medium assessed as reduction in bacterial growth incubated for 24 hrs by microdilution susceptibility test; type: functional; conditions: K47-25, 24 h; method in brief: as §1
[12] = tested on: Klebsiella pneumoniae; assay: Antibacterial activity against multidrug-resistant Klebsiella pneumoniae 50667959 producing Verona integron encoded metallo beta-lactamse-1 cultured in MHB medium assessed as reduction in bacterial growth incubated for 24 hrs by microdilution susceptibility test; type: functional; conditions: Klebsiella pneumoniae, 50667959, 24 h; method in brief: as §1
[13] = tested on: Klebsiella pneumoniae; assay: Antibacterial activity against multidrug-resistant Klebsiella pneumoniae K66-45 producing New Delhi metallo-beta-lactamase-1 cultured in MHB medium assessed as reduction in bacterial growth incubated for 24 hrs by microdilution susceptibility test; type: functional; conditions: K66-45, 24 h; method in brief: as §1
[14] = tested on: Pseudomonas aeruginosa; assay: Antibacterial activity against multidrug-resistant Pseudomonas aeruginosa 50692520 producing Verona integron encoded metallo beta-lactamse cultured in MHB medium assessed as reduction in bacterial growth incubated for 24 hrs by microdilution susceptibility test; type: functional; conditions: Pseudomonas aeruginosa, 50692520, 24 h; method in brief: as §1
[15] = tested on: Staphylococcus aureus; assay: Antibacterial activity against multidrug-resistant Staphylococcus aureus 85/2082 cultured in MHB medium assessed as reduction in bacterial growth incubated for 24 hrs by microdilution susceptibility test; type: functional; conditions: 85/2082, 24 h; method in brief: as §1
[16] = tested on: Escherichia coli; assay: Antibacterial activity against multidrug-resistant Escherichia coli 50676002 producing New Delhi metallo-beta-lactamase-1 cultured in MHB medium assessed as reduction in bacterial growth incubated for 24 hrs by microdilution susceptibility test; type: functional; conditions: Escherichia coli, 50676002, 24 h; method in brief: as §1
[17] = tested on: Staphylococcus aureus; assay: Antibacterial activity against multidrug-resistant Staphylococcus aureus WIS cultured in MHB medium assessed as reduction in bacterial growth incubated for 24 hrs by microdilution susceptibility test; type: functional; method in brief: as §1
[18] = tested on: HepG2; assay: Cytotoxicity against human HepG2 cells assessed as reduction in cell viability incubated for 4 hrs by CellTiter 96 Aqueous One Solution Reagent based assay; conditions: HepG2, 4 h; method in brief: as §2

Structure (SMILES): NCCNC(=O)C(CN)(Cc1ccc(F)c2ccccc12)Cc1ccc(F)c2ccccc12
- MIC [1]: 16 µg/mL (≈ 35.8 µM)
- EC50 [2]: 4 µg/mL (≈ 8.94 µM)
- MIC [3]: 16 µg/mL (≈ 35.8 µM)
- Drug metabolism [4]: Metabolite_Detected
- MIC [5]: 8 µg/mL (≈ 17.9 µM)
- solubility [6]: Soluble
- MIC [7]: 4 µg/mL (≈ 8.94 µM)
- Drug metabolism [8]: Metabolite_Detected
- MIC [9]: > 32 µg/mL
- MIC [10]: 8 µg/mL (≈ 17.9 µM)
- MIC [11]: 32 µg/mL (≈ 71.5 µM)
- MIC [12]: 8 µg/mL (≈ 17.9 µM)
- MIC [13]: 8 µg/mL (≈ 17.9 µM)
- MIC [14]: > 32 µg/mL
- MIC [15]: 8 µg/mL (≈ 17.9 µM)
- MIC [16]: 8 µg/mL (≈ 17.9 µM)
- MIC [17]: 16 µg/mL (≈ 35.8 µM)
- EC50 [18]: 12 µg/mL (≈ 26.8 µM)
